Reference: ChEMBL document CHEMBL3351772, “Xenortide Biosynthesis by Entomopathogenic Xenorhabdus nematophila” (J Nat Prod, 2014)
Square brackets hold non-standard residues; d marks the D form. Peptide text beside a SMILES is read from it. * marks the point of attachment. NMeF = CN[C@@H](Cc1ccccc1)C(=O)O; NMeL = CN[C@@H](CC(C)C)C(=O)O; NHPhenethyl = c1ccc(CCN*)cc1; NMeV = CN[C@H](C(=O)O)C(C)C

Columns and labels:
[1] = test system: Trypanosoma cruzi; experiment: Antiparasitic activity against Trypanosoma cruzi Tulahuen C4; format: functional, organism-based
[2] = test system: Trypanosoma brucei rhodesiense; experiment: Antiparasitic activity against Trypanosoma brucei rhodesiense STIB900; format: functional, organism-based
[3] = test system: Plasmodium falciparum; experiment: Antiparasitic activity against Plasmodium falciparum NF54; format: functional, organism-based
[4] = test system: Leishmania donovani; experiment: Antiparasitic activity against Leishmania donovani; format: functional, organism-based
In short: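 Leishmania donovani strain MHOM-ET-67/L82; assay run per an earlier published method.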

[5] = test system: L6; experiment: Cytotoxicity against rat L6 cells; format: cell-based
In short: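 Rat L6 skeletal myoblasts; cytotoxicity assay run per an earlier published method.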

| SMILES | IC50 [1] [µM] | IC50 [2] [µM] | IC50 [3] [µM] | IC50 [4] [µM] | IC50 [5] [µM] |
| --- | --- | --- | --- | --- | --- |
| CN[C@H](C(=O)N(C)[C@@H](Cc1ccccc1)C(=O)NCCc1c[nH]c2ccccc12)C(C)C | 52.7 | 4.92 | 7.66 | 17.3 | 85.6 |
| CN[C@H](C(=O)N(C)[C@@H](Cc1ccccc1)C(=O)NCCc1ccccc1)C(C)C (H-[NMeV]-[NMeF]-NHPhenethyl) | 132 | 89.2 | > 126 | 25 | > 253 |
| CCCCCCCCCCCCCCCCOP(=O)([O-])OCC[N+](C)(C)C [MILTEFOSINE] |  |  |  | 0.459 |  |
| CN[C@@H](CC(C)C)C(=O)N(C)[C@@H](Cc1ccccc1)C(=O)NCCc1ccccc1 [XENORTIDE A] (H-[NMeL]-[NMeF]-NHPhenethyl) | 46.4 | 22.5 | 19.2 | 124 | 116 |
| CN[C@@H](CC(C)C)C(=O)N(C)[C@@H](Cc1ccccc1)C(=O)NCCc1c[nH]c2ccccc12 [XENORTIDE B] | 11.7 | 1.57 | 0.76 | 111 | 13.7 |
